From PubChem
Sampled rows, rich in hits. Any-hit rate of the full collection: about 1.7%.
STEP inh: blocks human striatal-enriched tyrosine phosphatase | recombinant STEP, OMFP fluorogenic substrate, fluorescence | inhibition, % at 20 µM | 360,000 tested, 0.25% active | AID 588621;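 active = inhibition at 20 µM, scaled per plate between control wells, above about 37%, limit read from the data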;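 also: 0% = DMSO with enzyme and substrate and 100% = substrate only without enzyme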
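Test system: STEP tyrosine phosphatase / Reagent: OMFP at 25 µM / Doses: 20 µM, 1% DMSO / Read-out: percent inhibition scaled to no-enzyme and uninhibited-enzyme controls, plate-pattern corrected / Detection: FITC-channel fluorescence of OMFP product / Medium: Bis-Tris buffer pH 6.0, 2.5 mM DTT, 0.005% Tween 20 / Schedule: 20 min at room temperature, dark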
Scp-1 inhibitor: blocks human Scp-1 phosphatase activity. Q9GZU7. inhibition, % at 20 µM. Recombinant Scp1, phosphopeptide, malachite green phosphate absorbance. 340,000 tested, 0.88% active;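 active = inhibition above about 50% at 20 µM, limit read from the data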;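 also: plate controls were DMSO wells with enzyme for no effect and wells lacking enzyme for full effect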
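System: SCP-1 catalytic domain; Reagent: Phospho 17-mer peptide substrate; Doses: one concentration, 20 µM, with 1.0% DMSO; Incubation: 45 min room-temperature reaction, 5 min colour, 30 min stabiliser; Signal: Phosphate-binding colour reagent, absorbance read at 630 nm.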
DNMT1 inh: DNMT1 (human) enzyme inhibition; DNMT1 molecular beacon, Hinp1I cleavage, fluorescence; inhibition (reported as % activation of signal), % at 10 µM; 360,000 tested, 0.83% active; in the data active = inhibition above about 50%
Target sequence (P26358 504-1616 limits assumed): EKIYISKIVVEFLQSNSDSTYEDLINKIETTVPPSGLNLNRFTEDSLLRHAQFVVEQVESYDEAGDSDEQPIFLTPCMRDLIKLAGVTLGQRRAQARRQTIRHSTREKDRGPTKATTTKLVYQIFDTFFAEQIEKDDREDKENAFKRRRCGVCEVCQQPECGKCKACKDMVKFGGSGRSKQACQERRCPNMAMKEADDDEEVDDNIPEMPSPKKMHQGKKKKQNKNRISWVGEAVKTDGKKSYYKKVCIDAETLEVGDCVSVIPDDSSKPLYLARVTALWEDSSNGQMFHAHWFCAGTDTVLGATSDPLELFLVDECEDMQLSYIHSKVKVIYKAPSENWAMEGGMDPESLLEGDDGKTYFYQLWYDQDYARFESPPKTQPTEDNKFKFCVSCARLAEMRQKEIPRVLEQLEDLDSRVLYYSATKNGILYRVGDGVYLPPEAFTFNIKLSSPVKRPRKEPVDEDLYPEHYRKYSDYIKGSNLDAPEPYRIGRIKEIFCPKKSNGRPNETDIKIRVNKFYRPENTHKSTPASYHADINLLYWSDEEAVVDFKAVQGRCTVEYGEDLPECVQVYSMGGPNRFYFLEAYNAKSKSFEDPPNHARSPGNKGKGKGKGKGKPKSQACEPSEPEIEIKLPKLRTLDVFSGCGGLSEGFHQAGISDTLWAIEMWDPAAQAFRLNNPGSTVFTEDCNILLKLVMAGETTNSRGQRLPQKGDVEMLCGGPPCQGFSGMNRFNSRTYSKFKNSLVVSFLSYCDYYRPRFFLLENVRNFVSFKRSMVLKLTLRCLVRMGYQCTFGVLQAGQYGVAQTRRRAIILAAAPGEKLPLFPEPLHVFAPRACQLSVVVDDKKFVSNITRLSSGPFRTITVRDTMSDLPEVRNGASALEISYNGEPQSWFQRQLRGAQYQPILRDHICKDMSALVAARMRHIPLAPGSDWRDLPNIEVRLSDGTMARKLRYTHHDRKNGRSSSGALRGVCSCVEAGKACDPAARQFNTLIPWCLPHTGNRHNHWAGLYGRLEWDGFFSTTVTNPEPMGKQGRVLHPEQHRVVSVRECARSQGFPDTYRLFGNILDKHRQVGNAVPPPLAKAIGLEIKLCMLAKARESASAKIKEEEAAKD
SUMO1-SIM PPI: alters human SUMO1 binding to SIM partners; P63165; SUMO1 binding to a labelled peptide, TR-FRET, 1 h; inhibition, % at 20 µM; 360,000 tested, 0.33% active; AID 602429; in the data active = inhibition above about 37%
LMPTP inh: LMPTP (human) inhibition | P24666 | recombinant LMPTP-A, OMFP fluorogenic substrate, fluorescence intensity | inhibition, % at 20 µM | 360,000 tested, 0.22% active | AID 651560;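 active = compounds that cut the enzyme signal by at least half of the control window in the single-dose screen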;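 also: plate controls were DMSO wells with enzyme plus substrate for no effect and substrate without enzyme for full effect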
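Test system: LMPTP-A, protein tyrosine phosphatase of low molecular weight; Input: 0.625 nM enzyme; Incubation: 50 min dark incubation at room temperature; Signal: endpoint fluorescence intensity from OMFP dephosphorylation; Read-out basis: % inhibition versus control wells.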
Active calls of the source: *.

What do the screens show for `Cc1cc(N/N=C/c2ccc(O)cc2)c2cccc(C)c2n1`?
STEP inh: 2.1; Scp-1 inhibitor: -0.6; DNMT1 inh: 37.3; SUMO1-SIM PPI: -1.1; LMPTP inh: 57.4*

Results for CCOc1ccc(C(=O)NCC(=O)OCC(=O)Nc2cccc(S(=O)(=O)N3CCCC3)c2)cc1 ?
STEP inh: 2.5; Scp-1 inhibitor: -5.6; DNMT1 inh: -1.2; SUMO1-SIM PPI: 47.9*; LMPTP inh: 0.2

How did CCc1cccc(NC(=O)c2ccc(CNc3c(N4CCCC4)c(=O)c3=O)cc2)c1 do in these assays?
STEP inh: 3.2; Scp-1 inhibitor: -4.3; DNMT1 inh: -3.4; SUMO1-SIM PPI: 48.8*; LMPTP inh: 2.2

What do the screens show for `COc1ccc(/C=C/C(=O)NCc2cccnc2)cc1`?
STEP inh: 1.7; Scp-1 inhibitor: -4.6; DNMT1 inh: -2.3; SUMO1-SIM PPI: -2.2; LMPTP inh: -1.8

How did CC(C)=C1CCC(C)CC1=NNC(N)=S (configuration not stated) do in these assays?
STEP inh: -1.4; Scp-1 inhibitor: 56.0*; DNMT1 inh: 1.0; SUMO1-SIM PPI: -3.0; LMPTP inh: -1.0

Results for COc1cc(NC(=O)c2ccc(CNc3c(N4CCOCC4)c(=O)c3=O)cc2)cc(OC)c1 ?
STEP inh: 1.6; Scp-1 inhibitor: -16.1; DNMT1 inh: -4.8; SUMO1-SIM PPI: 43.3*; LMPTP inh: 0.2

How did O=C(CCO)c1ccc(O)cc1 do in these assays?
STEP inh: 2.0; Scp-1 inhibitor: 69.0*; DNMT1 inh: 15.5; SUMO1-SIM PPI: 14.2; LMPTP inh: 4.6

How did COC(=O)[C@H](C)NC(=O)c1cc2c(cn1)[nH]c1ccccc12 do in these assays?
STEP inh: 8.5; Scp-1 inhibitor: -1.8; DNMT1 inh: 0.9; SUMO1-SIM PPI: 0.7; LMPTP inh: 3.3

What do the screens show for `O=C1c2cccc3cccc(c23)C(=O)C1(O)O`?
STEP inh: 6.0; Scp-1 inhibitor: -10.5; DNMT1 inh: 3.2; SUMO1-SIM PPI: -25.5; LMPTP inh: 57.2*

How did C[C@]12C=C[C@H](O)CC1=CCC1C2CC[C@@]2(C)C1CCC21OCCO1 (some centres not stated) do in these assays?
STEP inh: -0.7; Scp-1 inhibitor: -6.7; DNMT1 inh: 3.0; SUMO1-SIM PPI: 0.2; LMPTP inh: -1.2

What do the screens show for `COc1ccccc1NCCC(=O)O`?
STEP inh: 4.9; Scp-1 inhibitor: -2.0; DNMT1 inh: 0.9; SUMO1-SIM PPI: -3.6; LMPTP inh: -1.1

What do the screens show for `C/C(=N\NS(=O)(=O)c1ccc(Cl)c([N+](=O)[O-])c1)c1cc2ccccc2o1`?
STEP inh: -1.7; Scp-1 inhibitor: -13.1; DNMT1 inh: 8.1; SUMO1-SIM PPI: -3.8; LMPTP inh: 60.3*

How did COc1ccc([C@H]2C(C#N)=C([S-])N[C@](C)(O)[C@@H]2[n+]2ccccc2)cc1 do in these assays?
STEP inh: -0.6; Scp-1 inhibitor: -7.8; DNMT1 inh: 47.5; SUMO1-SIM PPI: -34.0; LMPTP inh: 49.1*

How did CCCOc1ccc(Cl)cc1/C=C1/C(=O)ON=C1C do in these assays?
STEP inh: 2.5; Scp-1 inhibitor: -6.5; DNMT1 inh: 2.3; SUMO1-SIM PPI: -1.1; LMPTP inh: 0.8

Results for O=[N+]([O-])c1ccc(N/N=C/c2cccc(O)c2O)c(S(=O)(=O)N2CCOCC2)c1 ?
STEP inh: -2.8; Scp-1 inhibitor: -5.4; DNMT1 inh: -6.2; SUMO1-SIM PPI: -14.5; LMPTP inh: 5.8

Results for N#C/C(=C\c1coc2ccc(O)cc2c1=O)C(=O)Nc1nc2ccccc2s1 ?
STEP inh: -88.7; Scp-1 inhibitor: 9.1; DNMT1 inh: 84.3*; SUMO1-SIM PPI: -19.7; LMPTP inh: 8.9

What do the screens show for `Cc1ccc2oc(C(=O)N3CCC(O)(c4cccc(C(F)(F)F)c4)CC3)c(C)c2c1`?
STEP inh: -2.2; Scp-1 inhibitor: -2.4; DNMT1 inh: -12.2; SUMO1-SIM PPI: 0.9; LMPTP inh: 1.6
